# Test results: ChEMBL document CHEMBL1137220, “2-(2-(dimethylaminomethyl)phenoxy)-5-iodophenylamine: an improved serotonin transporter imaging agent” (J Med Chem, 2004)
# Values joined by “and” are separate entries in the source; they are usually repeats but may differ in a detail not shown here. Equal values may be shown once.
# Tests used:
# [1] = Biodistribution in rat skin was determined after 6 hours of intravenous administration of the compound; [125I]- is used as radioactive isotope; type: ADME, organism-based, Zone of skin; conditions: in vivo
# How it was run: (§1)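 Rats, three per group, under ether anaesthesia, received 10 μCi of [¹²⁵I]-labelled tracer in 0.2 mL saline into the femoral vein. They were killed by cardiac excision under ether at each time point. Organs were removed, weighed and counted. Percent dose per organ was calculated against counts of a 1% aliquot of the injected dose (100-fold diluted) counted at the same time.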
# [2] = Distribution ratio in hypothalamus and cerebellum was determined after 120 min of intravenous administration of the compound; [125I]- is used as radioactive isotope; type: ADME, tissue-based; conditions: rat, 2 h
# How it was run: (§2)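 After femoral-vein injection of 10 μCi [¹²⁵I] tracer in 0.2 mL saline under ether anaesthesia (three rats per group), brain regions were dissected, weighed and counted: cortex (frontal plus occipital), hippocampus, hypothalamus and cerebellum. %dose/g was calculated against a diluted injected-dose standard. Ratio = (region − cerebellum)/cerebellum on a %dose/g basis, with cerebellum as the background region.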
# [3] = Distribution ratio in hypothalamus and cerebellum was determined after 24 hours of intravenous administration of the compound; [125I]- is used as radioactive isotope; type: ADME, tissue-based; conditions: rat; how it was run: as §2
# [4] = Biodistribution in rat liver was determined after 2 min of intravenous administration of the compound; [125I]- is used as radioactive isotope; type: ADME, organism-based; conditions: in vivo
# How it was run: (§3)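 Rats under ether anesthesia, three per group, received 10 μCi tracer in 0.2 mL saline into the femoral vein. They were killed by cardiac excision under ether at each time point. Organs were removed, weighed and counted. Percent dose per organ was calculated against a 1%-of-injected-dose standard counted at the same time.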
# [5] = Biodistribution in rat spleen was determined after 6 hours of intravenous administration of the compound; [125I]- is used as radioactive isotope; type: ADME, organism-based; conditions: in vivo; how it was run: as §1
# [6] = Biodistribution in rat heart was determined after 30 min of intravenous administration of the compound; [125I]- is used as radioactive isotope; type: ADME, organism-based; conditions: in vivo, 0.5 h; how it was run: as §3
# [7] = Biodistribution in rat liver was determined after 30 min of intravenous administration of the compound; [125I]- is used as radioactive isotope; type: ADME, organism-based; conditions: in vivo, 0.5 h; how it was run: as §3
# [8] = Biodistribution in rat blood was determined after 120 min of intravenous administration of the compound; [125I]- is used as radioactive isotope; type: ADME, organism-based; conditions: in vivo, 2 h; how it was run: as §3
# [9] = Biodistribution in rat blood was determined after 30 min of intravenous administration of the compound; [125I]- is used as radioactive isotope; type: ADME, organism-based; conditions: in vivo, 0.5 h; how it was run: as §3
# [10] = Biodistribution in rat muscle was determined after 120 min of intravenous administration of the compound; [125I]- is used as radioactive isotope; type: ADME, organism-based, Muscle tissue; conditions: in vivo, 2 h; how it was run: as §1
# [11] = Biodistribution in rat muscle was determined after 11 hours of intravenous administration of the compound; [125I]- is used as radioactive isotope; type: ADME, organism-based, Muscle tissue; conditions: in vivo; how it was run: as §1
# [12] = Regional brain distribution in rat hypothalamus was determined after 120 min of intravenous administration of the compound; [125I]- is used as radioactive isotope; type: ADME, tissue-based; conditions: in vivo, 2 h
# How it was run: (§4)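 Rats, three per group, injected with 10 μCi tracer in 0.2 mL saline via the femoral vein under ether anesthesia and killed by cardiac excision at the stated time. Cortex (frontal plus occipital), striatum, hippocampus, cerebellum and hypothalamus were dissected, weighed and gamma-counted. Values are % dose/g, calculated by comparison with counts of a 100-fold diluted aliquot of the injected dose.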
# [13] = Biodistribution in rat muscle was determined after 240 min of intravenous administration of the compound; [125I]- is used as radioactive isotope; type: ADME, organism-based, Muscle tissue; conditions: in vivo, 4 h; how it was run: as §1
# [14] = Distribution ratio in hypothalamus and cerebellum was determined after 240 min of intravenous administration of the compound; [125I]- is used as radioactive isotope; type: ADME, tissue-based; conditions: rat, 4 h; how it was run: as §2
# [15] = Biodistribution in rat liver was determined after 11 hours of intravenous administration of the compound; [125I]- is used as radioactive isotope; type: ADME, organism-based; conditions: in vivo; how it was run: as §3
# [16] = Biodistribution in rat thyroid was determined after 11 hours of intravenous administration of the compound; [125I]- is used as radioactive isotope; type: ADME, organism-based, Thyroid gland; conditions: in vivo; how it was run: as §1
# [17] = Biodistribution in rat skin was determined after 11 hours of intravenous administration of the compound; [125I]- is used as radioactive isotope; type: ADME, organism-based, Zone of skin; conditions: in vivo; how it was run: as §1
# [18] = Biodistribution in rat thyroid was determined after 30 min of intravenous administration of the compound; [125I]- is used as radioactive isotope; type: ADME, organism-based, Thyroid gland; conditions: in vivo, 0.5 h; how it was run: as §1
# [19] = Biodistribution in rat blood was determined after 240 min of intravenous administration of the compound; [125I]- is used as radioactive isotope; type: ADME, organism-based; conditions: in vivo, 4 h; how it was run: as §3
# [20] = Distribution ratio in striatum and cerebellum was determined after 60 min of intravenous administration of the compound; [125I]- is used as radioactive isotope; type: ADME, tissue-based; conditions: rat, 1 h
# How it was run: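 Rats, three per group, given 10 μCi tracer in 0.2 mL saline into the femoral vein under ether anesthesia, then killed by cardiac excision at the stated time. Brain regions were dissected, weighed and counted. Percent dose/g was calculated against a 1% diluted aliquot of the injected dose. The ratio is (region − cerebellum)/cerebellum on a % dose/g basis, with cerebellum as background.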
# [21] = Distribution ratio in cortex and cerebellum was determined after 6 hrs of intravenous administration of the compound; [125I]- is used as radioactive isotope; type: ADME, tissue-based; conditions: rat; how it was run: as §2
# [22] = Biodistribution in rat heart was determined after 120 min of intravenous administration of the compound; [125I]- is used as radioactive isotope; type: ADME, organism-based; conditions: in vivo, 2 h; how it was run: as §3
# [23] = Regional brain distribution in rat cortex was determined after 240 min of intravenous administration of the compound; [125I]- is used as radioactive isotope; type: ADME; conditions: in vivo, 4 h; how it was run: as §4
# [24] = Biodistribution in rat heart was determined after 240 min of intravenous administration of the compound; [125I]- is used as radioactive isotope; type: ADME, organism-based; conditions: in vivo, 4 h; how it was run: as §3
# [25] = Regional brain distribution in rat hippocampus was determined after 60 min of intravenous administration of the compound; [125I]- is used as radioactive isotope; type: ADME, tissue-based; conditions: in vivo, 1 h; how it was run: as §4
# [26] = Regional brain distribution in rat hippocampus was determined after 30 min of intravenous administration of the compound; [125I]- is used as radioactive isotope; type: ADME, tissue-based; conditions: in vivo, 0.5 h; how it was run: as §4
# [27] = Regional brain distribution in rat hypothalamus was determined after 2 min of intravenous administration of the compound; [125I]- is used as radioactive isotope; type: ADME, tissue-based; conditions: in vivo; how it was run: as §4
# [28] = Biodistribution in rat brain was determined after 30 min of intravenous administration of the compound; [125I]- is used as radioactive isotope; type: ADME, organism-based; conditions: in vivo, 0.5 h; how it was run: as §3
# [29] = Regional brain distribution in rat cerebellum was determined after 60 min of intravenous administration of the compound; [125I]- is used as radioactive isotope; type: ADME, tissue-based; conditions: in vivo, 1 h; how it was run: as §4
# [30] = Regional brain distribution in rat striatum was determined after 24 hours of intravenous administration of the compound; [125I]- is used as radioactive isotope; type: ADME, tissue-based; conditions: in vivo; how it was run: as §4
# [31] = Biodistribution in rat blood was determined after 24 hours of intravenous administration of the compound; [125I]- is used as radioactive isotope; type: ADME, organism-based; conditions: in vivo; how it was run: as §3
# [32] = Biodistribution in rat brain was determined after 60 min of intravenous administration of the compound; [125I]- is used as radioactive isotope; type: ADME, organism-based; conditions: in vivo, 1 h; how it was run: as §3
# [33] = Biodistribution in rat liver was determined after 60 min of intravenous administration of the compound; [125I]- is used as radioactive isotope; type: ADME, organism-based; conditions: in vivo, 1 h; how it was run: as §3
# [34] = Biodistribution in rat thyroid was determined after 2 min of intravenous administration of the compound; [125I]- is used as radioactive isotope; type: ADME, organism-based, Thyroid gland; conditions: in vivo; how it was run: as §1
smiles,measurement,setting,value
CN(C)Cc1ccccc1Oc1ccc(I)cc1N,Dose,[1],15.5%
same,Dose/g,[2],3.49%
same,Dose/g,[3],0.23%
same,Dose,[4],5.71%
same,Dose,[5],0.11% and 0.05%
same,Dose,[6],0.32%
same,Dose,[7],7.1%
same,Dose,[8],3.15%
same,Dose,[9],4.56%
same,Dose,[10],9.18%
same,Dose,[11],4.01%
same,Dose/g,[12],0.92%
same,Dose,[13],6.27%
same,Dose/g,[14],4.49%
same,Dose,[15],2.64%
same,Dose,[16],5.15%
same,Dose,[17],10.9%
same,Dose,[18],0.15%
same,Dose,[19],3.12%
same,Dose/g,[20],1.51%
same,Dose/g,[21],0.58%
same,Dose,[22],0.13%
same,Dose/g,[23],0.12%
same,Dose,[24],0.08%
same,Dose/g,[25],0.94%
same,Dose/g,[26],1.06%
same,Dose/g,[27],0.96%
same,Dose,[28],2.12%
same,Dose/g,[29],0.41%
same,Dose/g,[30],0.0039%
same,Dose,[31],0.7%
same,Dose,[32],1.74%
same,Dose,[33],5.79%
same,Dose,[34],0.1%
